CSC inhib: blocks cancer stem cells; cancer stem cell-like cells viability, luminescence; inhibition, % at 7.5 µM; 300,000 tested, 1.1% active; AID 2717; in the data active means inhibition above about 75%; inconclusive means no clear call, values can overlap the other calls; tested in HMLE shEcad cells
Mdm2 MdmX PPI: human Mdm2/MdmX binding inhibition; O15151+Q00987; SaOS-2 split-luciferase Mdm2/MdmX complementation, luminescence; inhibition, % at 8 µM; 330,000 tested, 3% active;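 active means inhibition of at least 50% at 8 µM in the primary screen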
Target sequence (O15151 whole entry, looked up): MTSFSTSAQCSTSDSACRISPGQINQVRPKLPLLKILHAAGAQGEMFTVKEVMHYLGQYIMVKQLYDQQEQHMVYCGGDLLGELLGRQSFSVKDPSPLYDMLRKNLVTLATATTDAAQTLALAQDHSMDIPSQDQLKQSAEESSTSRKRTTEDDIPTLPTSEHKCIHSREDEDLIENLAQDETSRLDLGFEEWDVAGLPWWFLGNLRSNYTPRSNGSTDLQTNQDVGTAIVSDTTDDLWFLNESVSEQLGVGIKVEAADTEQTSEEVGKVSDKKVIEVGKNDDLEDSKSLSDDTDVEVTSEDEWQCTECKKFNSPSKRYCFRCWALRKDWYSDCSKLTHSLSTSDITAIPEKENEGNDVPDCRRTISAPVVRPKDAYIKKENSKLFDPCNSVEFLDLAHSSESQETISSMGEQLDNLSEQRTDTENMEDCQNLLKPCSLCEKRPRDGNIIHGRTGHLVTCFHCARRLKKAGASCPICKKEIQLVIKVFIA
Target sequence (Q00987 whole entry, looked up): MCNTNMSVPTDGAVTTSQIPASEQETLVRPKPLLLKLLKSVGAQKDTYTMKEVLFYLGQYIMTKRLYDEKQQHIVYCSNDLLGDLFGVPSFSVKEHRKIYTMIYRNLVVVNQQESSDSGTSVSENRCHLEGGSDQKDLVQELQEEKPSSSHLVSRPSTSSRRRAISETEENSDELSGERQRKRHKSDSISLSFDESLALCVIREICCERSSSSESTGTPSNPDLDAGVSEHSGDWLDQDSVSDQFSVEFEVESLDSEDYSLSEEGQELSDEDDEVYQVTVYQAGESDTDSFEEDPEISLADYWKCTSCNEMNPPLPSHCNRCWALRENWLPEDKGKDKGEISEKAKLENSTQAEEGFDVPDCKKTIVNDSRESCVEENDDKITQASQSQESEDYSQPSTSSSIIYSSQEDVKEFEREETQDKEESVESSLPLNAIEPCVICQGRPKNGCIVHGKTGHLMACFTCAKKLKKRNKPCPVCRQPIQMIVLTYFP
XBP1 UPR activ: activators of adaptive arm of unfolded protein response (XBP1); CHO-XBP1 luciferase reporter, IRE1-XBP1 UPR activation, luminescence; percent of tunicamycin response, DMSO as zero; activation, % at 20 µM; 330,000 tested, 0.33% active; AID 463104;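 active means versus positive control, 20 µM dose yields 30% or more activation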;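 further: 100% = tunicamycin at 10 µg/mL and 0% = DMSO only wells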
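Material: CHO-XBP1 cells stably carrying IRE1-XBP1-driven luciferase reporter | Medium: F12 with 10% serum | Compound dosing: 20 µM single concentration, DMSO 1% | Incubation: Overnight seeding at 37 °C, 6 h compound treatment at 37 °C | Detection: Steady-Glo luminescence read | Read-out basis: % activation of reporter signal versus tunicamycin and DMSO controls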
T cruzi repl: blocks replication of Trypanosoma cruzi | T. cruzi beta-gal in NIH3T3, luminescence, 90 h | inhibition, % (test concentration not listed) | 300,000 tested, 1.4% active | AID 1885;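 active means mean inhibition across valid replicates above about 55%, limit read from the data; inconclusive means mean below that limit but half or more replicates reach it; inactive means mean below it, under half of replicates reach it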;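 further: signal also drops with host cell toxicity which is not excluded here; 0% = plate median of DMSO wells and 100% = zero luminescence signal; higher percent means less beta-gal luminescence so fewer parasites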
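Test system: β-gal T. cruzi (Tulahuen C4) inside NIH/3T3 cells / Quantity: 5,000 cells/well / Measured by: luminescence from GalScreen with 0.05% NP40, read after 60 min / Medium: DMEM plus 2% FBS / Measure: parasite load inhibition, % / Reagent: Tulahuen C4 trypomastigotes, 5000/well / Schedule: co-culture of at least 90 h after 3 h attachment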
UPR CHOP act: apoptotic UPR (CHOP) activation; AID 449763; CHO-CHOP luciferase reporter, luminescence; percent of tunicamycin response over DMSO baseline; 330,000 tested, 0.34% active; activation, % at 10 µM;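 active means at 10 µM dose, activation of 40% or more, normalized to positive control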;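 further: 100% = tunicamycin at 10 µg/mL and 0% = DMSO alone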
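Assay system: CHO cells with stable CHOP pathway luciferase reporter; Buffer or medium: F12 plus 10% serum; Times: 16-18 h cell attachment, then 6 h compound exposure, 37 °C; Signal: luciferase luminescence; Read-out basis: percent activation relative to tunicamycin control; Control set: tunicamycin high control, DMSO low control.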
Beta apoptosis: beta cell apoptosis inhibition | INS-1E cytokine-induced death, ATP luminescence, 48 h; percent of positive-control rescue, neutral wells zero | protection from apoptosis, % (test concentration not listed) | 300,000 tested, 0.8% active | AID 435005;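 active means Every replicate reaches about 75%, or at least half do and their mean reaches it too, limit read from the data; inconclusive means At least half of replicates reach the limit but their mean does not; inactive means Under half of replicates reach the limit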;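 further: 0% = cytokine-treated negative control wells and 100% = positive control rescue; higher means more ATP so stronger rescue from cytokine killing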
Mdm2-MdmX conf: human Mdm2/MdmX binding inhibition, confirmed. shares compounds with Mdm2 MdmX PPI. luminescent assay. inhibition, % at 8 µM. 10,000 tested, 55% active. AID 489028; in the data active means inhibition above about 40%
FLuc counter: counter-screen for Mdm2/MdmX inhibitors: full-length luciferase | AID 504607 | inhibition, % at 8 µM | SaOS-2 full-length luciferase counterscreen, luminescence | shares compounds with Mdm2 MdmX PPI | 6,200 tested, 77% active;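 active means mean inhibition at 8 µM reaching about 37%, which flags the compound as non-specific, limit read from the data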;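 further: p53-null SaOS-2 cells with luciferase driven by a doxycycline-inducible promoter; compound on cells about two nights before reading with doxycycline added after day one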
* marks the source's active call; other numbers are inactive results. Sampled rows, rich in hits. Any-hit rate of the full collection: about 5%.

How did O=[N+]([O-])c1cc(F)c(N2CCCCCC2)cc1N1CCNCC1 do in these assays?
CSC inhib: 55; Mdm2 MdmX PPI: 52*; XBP1 UPR activ: 7; T cruzi repl: 3; UPR CHOP act: -1; Beta apoptosis: 10; Mdm2-MdmX conf: 27

What do the screens show for `Cc1nc2cc([N+](=O)[O-])ccc2c(=O)n1-c1ccc(Br)cc1`?
CSC inhib: -6; Mdm2 MdmX PPI: 14; XBP1 UPR activ: -4; T cruzi repl: -5; UPR CHOP act: 2; Beta apoptosis: -7

What do the screens show for `COC(=O)C(Cc1ccc(N(CCCl)CCCl)cc1)N=Cc1ccccc1O` (centres undefined)?
CSC inhib: 83*; Mdm2 MdmX PPI: 93*; XBP1 UPR activ: -9; T cruzi repl: 44; UPR CHOP act: -4; Beta apoptosis: 106*; Mdm2-MdmX conf: 83*; FLuc counter: 59*

How did CCc1nc2ccc(Br)cc2c(=O)n1-c1ccccc1C(F)(F)F do in these assays?
CSC inhib: -1; Mdm2 MdmX PPI: 0; XBP1 UPR activ: -4; T cruzi repl: -12; UPR CHOP act: -1; Beta apoptosis: 2

How did O=c1[nH]c(=S)[nH]c(O)c1N=Nc1ccc(S(=O)(=O)N2CCc3ccccc32)cc1 do in these assays?
CSC inhib: 11; Mdm2 MdmX PPI: 58*; XBP1 UPR activ: 2; T cruzi repl: -6; UPR CHOP act: 37; Beta apoptosis: 23; Mdm2-MdmX conf: 23

What do the screens show for `Fc1ccc(C[n+]2c(-c3ccccc3)cc(-c3ccccc3)cc2-c2ccccc2)cc1`?
CSC inhib: 37; Mdm2 MdmX PPI: 89*; XBP1 UPR activ: 1; T cruzi repl: 55*; UPR CHOP act: 5; Beta apoptosis: 128*; Mdm2-MdmX conf: 69*; FLuc counter: 38*

Results for Cc1cccc(-n2c(/C=C/c3ccccn3)nc3ccccc3c2=O)c1 ?
CSC inhib: 7; Mdm2 MdmX PPI: 12; XBP1 UPR activ: -3; T cruzi repl: -13; UPR CHOP act: 3; Beta apoptosis: 7

Results for COC12C(COC(N)=O)C3=C(C(=O)C(C)=C(N)C3=O)N1CC1C2N1C (centres undefined) ?
CSC inhib: -3; Mdm2 MdmX PPI: 74*; XBP1 UPR activ: -3; T cruzi repl: 58*; UPR CHOP act: -3; Beta apoptosis: -3; Mdm2-MdmX conf: 39

Results for CCCCCCC(=O)N/N=C/c1c(O)n(CCc2ccccc2)c(=O)[nH]c1=O ?
CSC inhib: 10; Mdm2 MdmX PPI: 59*; XBP1 UPR activ: -2; UPR CHOP act: -3; Beta apoptosis: 18; Mdm2-MdmX conf: 36

How did COC(=O)C1=C(c2ccc(F)cc2OCc2ccccc2)C[C@@H]2CC[C@H]1N2C(=O)NCCN1CCOCC1 do in these assays?
CSC inhib: 1; Mdm2 MdmX PPI: -7; XBP1 UPR activ: 1; UPR CHOP act: 1; Beta apoptosis: -5

How did O=CNc1ccc(OP(=O)(Oc2ccccc2)Oc2ccccc2)cc1 do in these assays?
CSC inhib: 9; Mdm2 MdmX PPI: -4; XBP1 UPR activ: 1; T cruzi repl: 10; UPR CHOP act: 1; Beta apoptosis: -2

Results for CC(C(=O)c1ccc(Cl)cc1Cl)n1cncn1 (centres undefined) ?
CSC inhib: 1; Mdm2 MdmX PPI: -30; XBP1 UPR activ: -8; T cruzi repl: -10; UPR CHOP act: 0; Beta apoptosis: -5

What do the screens show for `COc1cc(CN=C(C)c2c(O)n(C3CCCCC3)c(=O)[nH]c2=O)cc(OC)c1`?
CSC inhib: -10; Mdm2 MdmX PPI: 18; XBP1 UPR activ: 2; T cruzi repl: 11; UPR CHOP act: 0; Beta apoptosis: 0

Results for Cc1cc(O)c2c(c1)C(=O)C13C(=C2O)C(=O)[C@H]2[C@@H](O)[C@@H]1[C@H]1[C@H](O)[C@@H]3C(=O)C3=C(O)c4c(O)cc(C)cc4C(=O)C312 (some centres undefined) ?
CSC inhib: 73; Mdm2 MdmX PPI: 86*; XBP1 UPR activ: -3; UPR CHOP act: 4; Beta apoptosis: 106*; Mdm2-MdmX conf: 61*; FLuc counter: 30

How did CCCCCCC(=O)N/N=C/c1c(O)n(C(C)CC)c(=S)[nH]c1=O (centres undefined) do in these assays?
CSC inhib: 16; Mdm2 MdmX PPI: 58*; XBP1 UPR activ: -2; UPR CHOP act: -3; Beta apoptosis: 7; Mdm2-MdmX conf: 14

How did Cc1ccc(Cn2nnnc2CN2CCC(n3nnc4cc(C(F)(F)F)ccc43)CC2)cc1 do in these assays?
CSC inhib: -4; Mdm2 MdmX PPI: 71*; XBP1 UPR activ: 2; T cruzi repl: 34; UPR CHOP act: 1; Beta apoptosis: 19; Mdm2-MdmX conf: 28

How did COC(=O)C1=C(c2ccc(F)cc2OCc2ccccc2)C[C@@H]2CC[C@H]1N2C(=O)NCc1cccc(C(F)(F)F)c1 do in these assays?
CSC inhib: 19; Mdm2 MdmX PPI: 24; XBP1 UPR activ: -3; UPR CHOP act: 3; Beta apoptosis: -2

What do the screens show for `Cn1cc(C(O)CN2CCCCC2)c2ccccc21` (centres undefined)?
CSC inhib: -7; Mdm2 MdmX PPI: -3; XBP1 UPR activ: -2; T cruzi repl: 8; UPR CHOP act: -1; Beta apoptosis: -2

What do the screens show for `COC(=O)C1=C(c2ccc(OC(F)(F)F)cc2)C[C@@H]2CC[C@H]1N2C(=O)NCCOc1ccc(OC)cc1`?
CSC inhib: 3; Mdm2 MdmX PPI: 18; XBP1 UPR activ: -3; UPR CHOP act: 0; Beta apoptosis: -5

How did CCC1C=CC=CC[C@H](C)[C@@H](O)[C@](C)(O)C(=O)[C@@H](C)[C@H](O)[C@@H](C)C(=O)[C@H](C)[C@@H](O)[C@H](C)C=CC(=O)OC2[C@@H](C)C(CC1)OC1(CC[C@@H](C)C(C[C@H](C)O)O1)[C@@H]2C (some centres undefined) do in these assays?
CSC inhib: 99*; Mdm2 MdmX PPI: 100*; XBP1 UPR activ: -12; UPR CHOP act: 29; Beta apoptosis: 104*; Mdm2-MdmX conf: 56*; FLuc counter: 50*

What do the screens show for `CCn1c(O)c(C=NCCN2CCOCC2)c(=O)[nH]c1=S`?
CSC inhib: 9; Mdm2 MdmX PPI: 6; XBP1 UPR activ: -5; T cruzi repl: -10; UPR CHOP act: 5; Beta apoptosis: -5

Results for O=C1CN=C(c2ccc(F)cc2)c2oc3ccccc3c2N1 ?
CSC inhib: -5; Mdm2 MdmX PPI: 18; XBP1 UPR activ: -2; T cruzi repl: 0; UPR CHOP act: 1; Beta apoptosis: 6

Results for COc1cc2c(cc1O)C[C@H]1NCCc3cc4c(c-2c31)OCO4 ?
CSC inhib: 65; Mdm2 MdmX PPI: 61*; XBP1 UPR activ: -2; T cruzi repl: 21; UPR CHOP act: -2; Beta apoptosis: 29; Mdm2-MdmX conf: 39; FLuc counter: 41*

High-throughput results from PubChem BioAssay.
